Reference: ChEMBL document CHEMBL1208755, “5-Nitro-2-furoic acid hydrazones: design, synthesis and in vitro antimycobacterial evaluation against log and starved phase cultures” (Bioorg Med Chem Lett, 2010)
Values after ≈ are worked out from the molar mass of the structure shown.

Tests used:
[1] = target: T1, Isocitrate lyase (Mycobacterium tuberculosis) (UniProt P9WKK7); assay: Percent inhibition of Mycobacterium tuberculosis isocitrate lyase (ICL) at 10 uM
T1 sequence (whole entry): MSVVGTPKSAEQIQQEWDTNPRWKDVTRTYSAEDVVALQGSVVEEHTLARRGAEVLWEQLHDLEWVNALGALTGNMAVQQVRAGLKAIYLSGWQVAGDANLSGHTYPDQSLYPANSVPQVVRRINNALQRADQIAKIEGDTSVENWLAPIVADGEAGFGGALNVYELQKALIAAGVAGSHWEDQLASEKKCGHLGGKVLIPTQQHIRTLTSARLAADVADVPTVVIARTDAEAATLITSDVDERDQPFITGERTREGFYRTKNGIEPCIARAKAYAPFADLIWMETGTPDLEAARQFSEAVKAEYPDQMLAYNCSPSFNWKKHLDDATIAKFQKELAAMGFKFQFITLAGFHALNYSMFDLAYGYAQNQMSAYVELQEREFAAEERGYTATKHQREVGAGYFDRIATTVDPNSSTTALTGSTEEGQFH
Outline: (§1)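 Isocitrate lyase activity was measured at 37 °C with phenylhydrazine present, reading glyoxylate-phenylhydrazone formation at 324 nm. Percent inhibition was determined at a single concentration.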

[2] = tested on: Mycobacterium tuberculosis; assay: Antimicrobial activity aagainst Mycobacterium tuberculosis ATCC 14468 in log phase by agar dilution method; assay type: functional
Outline: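 M. tuberculosis log-phase cultures were tested by agar dilution following NCCLS-type guidance, in duplicate. MIC was taken as the lowest concentration giving complete inhibition of bacterial growth.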

[3] = Cytotoxicity against african green monkey Vero cells after 72 hrs by MTT assay; assay type: cell-based; settings: chlorocebus sabaeus
[4] = Antimicrobial activity aagainst Mycobacterium sp. Mc2 in log phase assessed as inhibition of growth; assay type: functional
Outline: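 Agar dilution along the lines of NCCLS guidance, run in duplicate on log-phase cultures. MIC is the lowest compound concentration that gives complete inhibition of bacterial growth.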

[5] = Antimicrobial activity aagainst Mycobacterium sp. Mc2 in presence of acetate; assay type: functional
[6] = tested on: Mycobacterium tuberculosis; assay: Antimicrobial activity aagainst Mycobacterium tuberculosis ATCC 14468 in starved phase by agar dilution method; assay type: functional
Outline: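 Six-week nutrient-starved M. tuberculosis cells were tested by agar dilution in duplicate, following a literature procedure. MIC was taken as the lowest concentration giving complete inhibition of growth.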

[7] = target: T1, Isocitrate lyase (Mycobacterium tuberculosis); assay: Percent inhibition of Mycobacterium tuberculosis isocitrate lyase (ICL) at 100 uM; outline: as §1

With `C/C(=N\NC(=O)c1ccc([N+](=O)[O-])o1)c1ccc(C)cc1` the inhibition [1] was 32.5%, the MIC [2] was 10.9 µM (≈ 3.13 µg/mL) and the CC50 at 72 h [3] was > 218 µM. It also gave an MIC [4] of 43.5 µM (≈ 12.5 µg/mL), an MIC [5] of 43.5 µM and an MIC [6] of 43.5 µM (≈ 12.5 µg/mL).

With `NNC(=O)c1ccncc1` [ISONIAZID] the MIC [2] was 0.72 µM (≈ 0.0987 µg/mL), the CC50 at 72 h [3] was > 456 µM and the MIC [4] was 45.6 µM (≈ 6.25 µg/mL). For the same compound, the MIC [5] was > 91.1 µM and the MIC [6] was > 91.1 µM.

For `CO[C@H]1/C=C/O[C@@]2(C)Oc3c(C)c(O)c4c(O)c(c(/C=N/N5CCN(C)CC5)c(O)c4c3C2=O)NC(=O)/C(C)=C\C=C\[C@H](C)[C@H](O)[C@@H](C)[C@@H](O)[C@@H](C)[C@H](OC(C)=O)[C@@H]1C` [RIFAMPIN], the MIC [2] was 0.48 µM (≈ 0.395 µg/mL), the CC50 at 72 h [3] was > 75.9 µM and the MIC [4] was 1.89 µM (≈ 1.56 µg/mL). For the same compound, the MIC [5] was > 15.2 µM and the MIC [6] was > 15.2 µM.

For `O=C(N/N=C/c1ccc(O)cc1)c1ccc([N+](=O)[O-])o1`, the MIC [2] was > 45.4 µM, the MIC [4] was > 45.4 µM and the MIC [5] was 45.4 µM.

Work on `COc1ccc(/C=N/NC(=O)c2ccc([N+](=O)[O-])o2)cc1` yielded an MIC [2] of 21.6 µM (≈ 6.25 µg/mL), an MIC [4] of 43.2 µM (≈ 12.5 µg/mL) and an MIC [5] of 21.6 µM.

In the case of `O=C(N/N=C/c1ccccc1[N+](=O)[O-])c1ccc([N+](=O)[O-])o1`, the inhibition [1] is reported as 46.8%, the MIC [2] is reported as 10.3 µM (≈ 3.13 µg/mL) and the CC50 at 72 h [3] is reported as 206 µM. It also gave an MIC [4] of 10.3 µM (≈ 3.13 µg/mL), an MIC [5] of 10.3 µM and an MIC [6] of 41.1 µM (≈ 12.5 µg/mL).

Compound `O=C(N/N=C/c1ccccc1)c1ccc([N+](=O)[O-])o1` has an MIC [2] of 48.2 µM (≈ 12.5 µg/mL), an MIC [4] of 192 µM (≈ 49.8 µg/mL) and an MIC [5] of 48.2 µM.

Compound `O=C(N/N=C/c1ccc(Cl)cc1)c1ccc([N+](=O)[O-])o1` has an MIC [2] of 21.3 µM (≈ 6.25 µg/mL), an MIC [4] of 42.6 µM (≈ 12.5 µg/mL) and an MIC [5] of 10.7 µM.

For `C/C(=N\NC(=O)c1ccc([N+](=O)[O-])o1)c1ccc([N+](=O)[O-])cc1`, the inhibition [1] was 48.9%, the MIC [2] was 9.84 µM (≈ 3.13 µg/mL) and the CC50 at 72 h [3] was > 197 µM. For the same compound, the MIC [4] was 19.6 µM (≈ 6.25 µg/mL), the MIC [5] was 19.6 µM and the MIC [6] was 19.6 µM (≈ 6.25 µg/mL).

With `O=C(N/N=C/c1cccc(Br)c1)c1ccc([N+](=O)[O-])o1` the MIC [2] was 18.5 µM (≈ 6.25 µg/mL), the MIC [4] was 37 µM (≈ 12.5 µg/mL) and the MIC [5] was 37 µM.

With `C/C(=N\NC(=O)c1ccc([N+](=O)[O-])o1)c1ccc(Br)cc1` the inhibition [1] was 73.1%, the MIC [2] was 8.88 µM (≈ 3.13 µg/mL) and the CC50 at 72 h [3] was > 178 µM. For the same compound, the MIC [4] was 17.8 µM (≈ 6.25 µg/mL), the MIC [5] was 4.43 µM and the MIC [6] was 17.8 µM (≈ 6.25 µg/mL).

With `COc1cc(/C=N/NC(=O)c2ccc([N+](=O)[O-])o2)ccc1O` the MIC [2] was 41 µM (≈ 12.5 µg/mL), the MIC [4] was 81.9 µM (≈ 25 µg/mL) and the MIC [5] was 20.5 µM.

In the case of `O=C(N/N=C/c1ccccc1C(F)(F)F)c1ccc([N+](=O)[O-])o1`, the inhibition [1] is reported as 30.1%, the MIC [2] is reported as 4.76 µM (≈ 1.56 µg/mL) and the CC50 at 72 h [3] is reported as > 191 µM. For the same compound, the MIC [4] was 4.76 µM (≈ 1.56 µg/mL), the MIC [5] was 9.56 µM and the MIC [6] was 19.1 µM (≈ 6.25 µg/mL).

With `O=C(N/N=C/c1ccc(F)cc1)c1ccc([N+](=O)[O-])o1` the MIC [2] was 22.5 µM (≈ 6.25 µg/mL), the MIC [4] was 90.2 µM (≈ 25 µg/mL) and the MIC [5] was 45.1 µM.

In the case of `O=C(O)CC[N+](=O)[O-]`, the inhibition [7] is reported as 63.2%.

`O=C(N/N=C/c1ccc([N+](=O)[O-])cc1)c1ccc([N+](=O)[O-])o1` showed an MIC [2] of 20.6 µM (≈ 6.25 µg/mL), an MIC [4] of 82.2 µM (≈ 25 µg/mL) and an MIC [5] of 20.6 µM.

`C/C(=N\NC(=O)c1ccc([N+](=O)[O-])o1)c1ccc(F)cc1` gave an inhibition [1] of 28.1%, an MIC [2] of 5.35 µM (≈ 1.56 µg/mL) and a CC50 at 72 h [3] of 215 µM. It also gave an MIC [4] of 21.5 µM (≈ 6.25 µg/mL), an MIC [5] of 42.9 µM and an MIC [6] of 21.5 µM (≈ 6.25 µg/mL).

In the case of `C/C(=N\NC(=O)c1ccc([N+](=O)[O-])o1)c1ccccc1`, the inhibition [1] is reported as 34.9%, the MIC [2] is reported as 11.4 µM (≈ 3.13 µg/mL) and the CC50 at 72 h [3] is reported as > 229 µM. It also gave an MIC [4] of 45.7 µM (≈ 12.5 µg/mL), an MIC [5] of 45.7 µM and an MIC [6] of 45.7 µM (≈ 12.5 µg/mL).

With `Cc1ccc(/C=N/NC(=O)c2ccc([N+](=O)[O-])o2)cc1` the inhibition [1] was 19.8%, the MIC [2] was 11.4 µM (≈ 3.13 µg/mL) and the CC50 at 72 h [3] was > 229 µM. It also gave an MIC [4] of 45.7 µM (≈ 12.5 µg/mL), an MIC [5] of 22.9 µM and an MIC [6] of 91.5 µM (≈ 25 µg/mL).

With `O=C(N/N=C/c1ccc(Br)cc1)c1ccc([N+](=O)[O-])o1` the MIC [2] was 18.5 µM (≈ 6.25 µg/mL), the MIC [4] was 73.9 µM (≈ 25 µg/mL) and the MIC [5] was 37 µM.

With `C/C(=N\NC(=O)c1ccc([N+](=O)[O-])o1)c1ccccc1O` the MIC [2] was > 43.2 µM, the MIC [4] was > 43.2 µM and the MIC [5] was > 43.2 µM.

Work on `O=C(N/N=C/c1c(Cl)cccc1Cl)c1ccc([N+](=O)[O-])o1` yielded an MIC [2] of 19 µM (≈ 6.25 µg/mL), an MIC [4] of 76.2 µM (≈ 25 µg/mL) and an MIC [5] of 38.1 µM.

`O=C(N/N=C/c1ccco1)c1ccc([N+](=O)[O-])o1` gave an MIC [2] of 25.1 µM (≈ 6.25 µg/mL), an MIC [4] of 50.2 µM (≈ 12.5 µg/mL) and an MIC [5] of 25.1 µM.

`O=C(N/N=C/c1ccc([N+](=O)[O-])o1)c1ccc([N+](=O)[O-])o1` gave an inhibition [1] of 86.8%, an MIC [2] of 2.65 µM (≈ 0.78 µg/mL) and a CC50 at 72 h [3] of 213 µM. It also gave an MIC [4] of 0.68 µM (≈ 0.2 µg/mL), an MIC [5] of 5.3 µM and an MIC [6] of 10.6 µM (≈ 3.13 µg/mL).
